In ChEMBL document CHEMBL3865805, “Discovery and antiplatelet activity of a selective PI3Kβ inhibitor (MIPS-9922)” (Eur J Med Chem, 2016):
Converted amounts (≈) assume the structure as drawn. The source made the active and inactive calls. The calls are words filed in the database; no cut-off is given here.

Experiments:
[1] = Effect on platelet tethering in human washed platelets at 0.1 to 5 uM; assay type: ADME, cell-based
[2] = Antiplatelet activity against human washed platelets assessed as shear-induced stationary platelet adhesion to vWF matrix at 1 to 5 uM preincubated for 5 mins followed by blood perfusion after 4 mins relative to control; assay type: functional
Summary of the method: (§1)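 Human whole blood, anticoagulated, perfused over a vWf matrix at 1800 s^-1 for 4 min; stationary platelet adhesion scored. Vehicle DMSO 0.25% taken as 100%. Drug tested up to 5 µM. t test against 0.1 µM drug.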

Platelet = experiment: Antiplatelet activity against human washed platelets assessed as reduction in shear-induced stationary platelet adhesion to vWF matrix preincubated for 5 mins followed by blood perfusion after 4 mins; assay type: functional, cell-based; summary of the method: as §1
[3] = target: T1, Phosphatidylinositol 4,5-bisphosphate 3-kinase catalytic subunit beta isoform (Homo sapiens, UniProt P42338); experiment: Inhibition of PI3Kbeta in human washed platelets assessed as suppression of ADP-induced platelet aggregation preincubated for 5 mins followed by ADP stimulation after 10 mins by light transmission aggregometric analysis
Summary of the method: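 Washed human platelets in a conventional aggregometer. Aggregation induced by ADP; IC50 taken from the dose-response curve.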

[4] = target: T1, Phosphatidylinositol 4,5-bisphosphate 3-kinase catalytic subunit beta isoform; experiment: Inhibition of PI3Kbeta in human washed platelets assessed as suppression of ADP-induced platelet aggregation at 0.5 uM preincubated for 5 mins followed by 25 uM ADP stimulation after 10 mins by light transmission aggregometric analysis
Summary of the method: (§2)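 Washed human platelets in an aggregometer. Inhibitor at 0.5 µM. Aggregation induced by 5, 10 or 25 µM ADP; percent inhibition read.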

[5] = target: T1, Phosphatidylinositol 4,5-bisphosphate 3-kinase catalytic subunit beta isoform; experiment: Inhibition of PI3Kbeta in human washed platelets assessed as suppression of ADP-induced platelet aggregation at 0.5 uM preincubated for 5 mins followed by 5 to 10 uM ADP stimulation after 10 mins by light transmission aggregometric analysis; summary of the method: as §2
[6] = target: T1, Phosphatidylinositol 4,5-bisphosphate 3-kinase catalytic subunit beta isoform; experiment: Inhibition of PI3Kbeta in human platelet-rich plasma assessed as suppression of ADP-induced platelet aggregation preincubated for 5 mins followed by ADP stimulation after 10 mins by light transmission aggregometric analysis
Summary of the method: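 Human platelet-rich plasma stimulated with ADP; aggregation measured over a concentration range of inhibitor, and IC50 taken from the dose-response curve.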

[7] = target: T1, Phosphatidylinositol 4,5-bisphosphate 3-kinase catalytic subunit beta isoform; experiment: Inhibition of PI3Kbeta in human washed platelets assessed as suppression of ADP-induced integrin alpha2bbeta3 activation preincubated for 5 mins followed by ADP stimulation after 10 mins by OG-FNG-based FACS analysis
Summary of the method: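 Washed human platelets stimulated with ADP (5 µM). Integrin αIIbβ3 activation read as Oregon-Green fibrinogen binding by flow cytometry. DMSO 0.25% control set as 100%. n = 3, mean ± SEM. t test against 0.001 µM drug.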

[8] = target: T2, Proteinase-activated receptor 1 (Homo sapiens) (UniProt P25116); experiment: Inhibition of PAR1 in human washed platelets assessed as suppression of TRAP-induced integrin alpha2bbeta3 activation preincubated for 5 mins followed by TRAP stimulation after 10 mins by OG-FNG-based FACS analysis
T2 sequence (whole entry): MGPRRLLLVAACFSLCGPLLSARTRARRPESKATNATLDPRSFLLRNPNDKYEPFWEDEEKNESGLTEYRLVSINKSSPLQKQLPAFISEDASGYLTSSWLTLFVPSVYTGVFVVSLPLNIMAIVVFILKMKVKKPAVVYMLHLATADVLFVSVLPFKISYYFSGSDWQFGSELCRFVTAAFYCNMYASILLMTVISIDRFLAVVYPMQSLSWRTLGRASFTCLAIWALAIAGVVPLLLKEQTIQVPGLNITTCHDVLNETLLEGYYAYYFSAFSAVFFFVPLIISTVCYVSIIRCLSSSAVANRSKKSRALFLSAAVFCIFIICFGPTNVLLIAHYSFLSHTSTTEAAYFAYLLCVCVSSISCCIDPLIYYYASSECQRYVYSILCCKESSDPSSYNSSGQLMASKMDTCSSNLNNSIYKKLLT
Summary of the method: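 Washed human platelets stimulated with TRAP at 0.5–1 µM, chosen by donor response. αIIbβ3 activation read as Oregon-Green fibrinogen binding by flow cytometry. DMSO 0.25% control set as 100%. n = 4-7, mean ± SEM.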

[9] = Effect on platelet translocation in human washed platelets at 0.1 to 5 uM; assay type: ADME, cell-based
[10] = Aqueous solubility of compound in saline; assay type: physicochemical; conditions: buffer
Mus musculus [11] = experiment: Antithrombosis activity in C57BL/6 mouse model of electrolytic injury induced occlusive thrombus formation assessed as prevention of arterial thrombi formation by measuring effect on rate of carotid artery blood flow at 2.5 mg/kg, iv administered through bolus prior to electrolytic injury; assay type: functional, organism-based
Summary of the method: (§3)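 Electrolytic injury to the mouse carotid artery; 2.5 mg/kg given iv in saline (n = 8) against saline control (n = 8). Carotid blood flow (ml/min per 100 g body weight) monitored after injury, and flow volume taken as area under the curve over the 60-min period; mean ± S.E.M.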

Mus musculus [12] = experiment: Antithrombosis activity in C57BL/6 mouse model of electrolytic injury induced occlusive thrombus formation assessed as prevention of arterial thrombi formation by measuring effect on carotid artery blood flow volume at 2.5 mg/kg, iv administered through bolus prior to electrolytic injury measured after 60 mins; assay type: functional, organism-based; summary of the method: as §3
Mus musculus [13] = experiment: Toxicity in C57BL/6 mouse model of electrolytic injury induced occlusive thrombus formation assessed as increase in tail bleeding time at 2.5 mg/kg, iv bolus administration; assay type: organism-based; conditions: in vivo
Summary of the method: (§4)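 Mouse tail bleeding assay after 2.5 mg/kg iv (n = 8) against vehicle, 0.01% DMSO (n = 8). Tail bleeding time recorded; blood loss quantified as absorbance of haemoglobin at 575 nm.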

Mus musculus [14] = experiment: Toxicity in C57BL/6 mouse model of electrolytic injury induced occlusive thrombus formation assessed as excessive blood loss at 2.5 mg/kg, iv bolus administration; assay type: organism-based; conditions: in vivo; summary of the method: as §4
[15] = Apparent oral bioavailability in Sprague-Dawley rat at 20 mg/kg administered via gavage by LC-MS analysis; assay type: ADME, organism-based; conditions: in vivo, read-out: Fapp
Summary of the method: (§5)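 Sprague Dawley rats, n=2 per route. Single dose: 3 mg/kg intravenous or 20 mg/kg oral. Plasma concentration followed over time. Half-life, volume of distribution, clearance, Tmax and oral bioavailability derived from the plasma concentration-time profiles.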

[16] = Apparent half life in Sprague-Dawley rat at 3 mg/kg, iv by LC-MS analysis; assay type: ADME, organism-based; conditions: in vivo, read-out: t1/2(app); summary of the method: as §5
[17] = Plasma clearance in Sprague-Dawley rat at 3 mg/kg, iv by LC-MS analysis; assay type: ADME, organism-based; summary of the method: as §5
[18] = Volume of distribution at steady state in Sprague-Dawley rat at 3 mg/kg, iv by LC-MS analysis; assay type: ADME, organism-based; conditions: in vivo, read-out: Vdss; summary of the method: as §5
[19] = Tmax in Sprague-Dawley rat at 20 mg/kg, po via gavage by LC-MS analysis; assay type: ADME, organism-based; conditions: in vivo; summary of the method: as §5
[20] = Distribution constant, logD of compound at pH 3; assay type: physicochemical; conditions: buffer
[21] = Distribution constant, logD of compound at pH 7.4; assay type: physicochemical; conditions: buffer
[22] = Aqueous solubility of compound at pH 2 by turbidimetric solubility assay; assay type: physicochemical; conditions: buffer
[23] = Aqueous solubility of compound at pH 6.5 by turbidimetric solubility assay; assay type: physicochemical; conditions: buffer
albumin = albumin (Homo sapiens, UniProt P02768); experiment: Protein binding to human serum albumin by HPLC analysis; assay type: ADME; conditions: read-out: PB (converted)
[24] = Intrinsic clearance in rat liver microsomes at 1 uM after 60 mins in presence of NADPH by UPLC-MS analysis; assay type: ADME; conditions: read-out: CLH
[25] = Stability in Sprague-Dawley rat plasma at […] after 4 hrs by UPLC-MS analysis; assay type: ADME, cell-free
[26] = Intrinsic clearance in human liver microsomes at 1 uM after 60 mins in presence of NADPH by UPLC-MS analysis; assay type: ADME; conditions: read-out: CLH
[27] = Clearance in rat by LC-MS analysis relative to hepatic blood flow; assay type: ADME, Liver; conditions: in vivo
[28] = Blood clearance in rat by LC-MS analysis; assay type: ADME, tissue-based; conditions: whole blood
[29] = Drug excretion in iv dosed rat urine by LC-MS analysis; assay type: ADME, organism-based; conditions: read-out: Drug excretion
Rattus norvegicus = experiment: Toxicity in Sprague-Dawley rat at 20 mg/kg, po administered via gavage or 3 mg/kg, iv; assay type: organism-based; conditions: in vivo

T1 sequence (P42338 whole entry, looked up, canonical isoform): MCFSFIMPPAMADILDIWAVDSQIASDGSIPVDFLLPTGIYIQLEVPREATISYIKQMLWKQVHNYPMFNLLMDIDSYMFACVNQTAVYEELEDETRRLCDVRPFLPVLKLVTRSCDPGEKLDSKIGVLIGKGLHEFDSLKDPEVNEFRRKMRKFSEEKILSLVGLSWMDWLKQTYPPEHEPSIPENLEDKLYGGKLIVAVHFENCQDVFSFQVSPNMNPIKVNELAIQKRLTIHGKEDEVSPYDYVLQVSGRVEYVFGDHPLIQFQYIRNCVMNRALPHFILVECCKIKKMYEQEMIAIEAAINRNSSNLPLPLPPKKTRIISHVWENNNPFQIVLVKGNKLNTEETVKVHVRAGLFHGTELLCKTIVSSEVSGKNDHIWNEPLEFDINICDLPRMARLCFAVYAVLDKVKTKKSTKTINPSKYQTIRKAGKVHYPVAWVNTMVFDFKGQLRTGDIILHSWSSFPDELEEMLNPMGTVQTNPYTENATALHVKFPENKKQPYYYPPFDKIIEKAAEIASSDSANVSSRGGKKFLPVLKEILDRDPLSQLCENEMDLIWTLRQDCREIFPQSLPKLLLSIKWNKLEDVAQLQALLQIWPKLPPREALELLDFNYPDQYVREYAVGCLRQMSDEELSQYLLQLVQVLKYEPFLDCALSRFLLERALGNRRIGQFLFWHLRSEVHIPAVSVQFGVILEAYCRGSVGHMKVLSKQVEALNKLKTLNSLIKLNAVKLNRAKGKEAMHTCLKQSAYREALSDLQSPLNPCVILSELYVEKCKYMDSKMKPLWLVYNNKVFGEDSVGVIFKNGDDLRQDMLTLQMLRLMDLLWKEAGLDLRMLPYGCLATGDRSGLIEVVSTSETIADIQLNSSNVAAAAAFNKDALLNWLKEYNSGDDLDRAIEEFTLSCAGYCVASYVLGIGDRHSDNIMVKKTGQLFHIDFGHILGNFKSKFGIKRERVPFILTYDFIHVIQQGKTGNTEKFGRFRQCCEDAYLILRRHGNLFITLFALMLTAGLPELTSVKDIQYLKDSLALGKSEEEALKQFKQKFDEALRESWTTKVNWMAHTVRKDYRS
albumin, sequence (P02768 whole entry): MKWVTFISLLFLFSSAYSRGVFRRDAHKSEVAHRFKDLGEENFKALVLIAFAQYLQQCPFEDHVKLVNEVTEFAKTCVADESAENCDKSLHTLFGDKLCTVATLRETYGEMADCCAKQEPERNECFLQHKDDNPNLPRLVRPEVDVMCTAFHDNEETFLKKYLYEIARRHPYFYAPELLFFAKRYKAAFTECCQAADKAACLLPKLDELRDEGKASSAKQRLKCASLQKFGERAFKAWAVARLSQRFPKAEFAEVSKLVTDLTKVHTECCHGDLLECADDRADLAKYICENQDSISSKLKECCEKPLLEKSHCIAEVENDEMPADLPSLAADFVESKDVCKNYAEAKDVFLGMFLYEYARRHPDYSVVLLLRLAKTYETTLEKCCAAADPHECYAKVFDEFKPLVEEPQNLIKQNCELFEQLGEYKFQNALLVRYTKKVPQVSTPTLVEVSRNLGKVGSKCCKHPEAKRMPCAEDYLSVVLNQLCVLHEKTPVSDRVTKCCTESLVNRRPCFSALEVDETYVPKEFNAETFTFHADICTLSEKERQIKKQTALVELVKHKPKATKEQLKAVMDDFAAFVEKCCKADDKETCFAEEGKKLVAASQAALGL

## N[C@@H](Cc1ccccc1)C(=O)N1CCN(c2nc(N3CCOCC3)nc(-n3c(C(F)F)nc4ccccc43)n2)CC1
[1]
  Activity: Non-Toxic
[2]
  inhibition (INH): <=60%
Platelet
  inhibition: Dose-dependent effect
[3]
  inhibition: Dose-dependent effect
[4]
  inhibition: 15%
[5]
  inhibition: Active
[6]
  inhibition: Dose-dependent effect
[7]
  inhibition: Dose-dependent effect
[8]
  inhibition: Dose-dependent effect
[9]
  Activity: Non-Toxic
[10]
  solubility: Soluble
Mus musculus [11]
  Activity: Active
Mus musculus [12]
  Activity: Active
Mus musculus [13]
  Activity: Non-Toxic
Mus musculus [14]
  Activity: Non-Toxic
[15]
  bioavailability: 26%
[16]
  half-life: 2.8 to 3 h
[17]
  clearance: 67 mL/min/kg
[18]
  Vd: 8.6 L/kg
[19]
  Tmax: 1 to 4 h
[20]
  logD: 3
[21]
  logD: 3.7
[22]
  solubility kinetic: > 100 µg/mL
[23]
  solubility kinetic: 6.3 to 12.5 µg/mL (≈ 11.2 to 22.2 µM)
albumin
  fraction unbound: 0.03
[24]
  microsomal CLint at 1 µM: 43 µL/min/mg
[25]
  Stability: Stable
[26]
  microsomal CLint at 1 µM: 22 µL/min/mg
[27]
  CL: 60%
[28]
  clearance: 39 mL/min/kg
[29]
  dose excreted: < 0.1%
Rattus norvegicus
  Activity: Non-Toxic
